In ChEMBL document CHEMBL4152216, “Syntheses and anti-pancreatic cancer activities of rakicidin A analogues” (Eur J Med Chem, 2018):

Tests used:
ASPC1 [1] = test: Cytotoxicity against human Aspc-1 cells after 72 hrs under normoxic condition by MTT assay; format: functional, cell-based; settings: ASPC1, 72 h
Procedure, shortened: (§1)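 PANC-1, PATU8988T and ASPC-1 cells were grown in DMEM with 10% FBS at 37 °C and 5% CO2, then seeded at 4000 cells/well. Compounds were added at various concentrations after 6 h. Normoxic plates stayed at 37 °C, 5% CO2. Hypoxic plates went into a chamber purged 10 min with 5% CO2/1% O2/94% N2, sealed, at 37 °C. After 72 h, MTT was added for 4 h, formazan dissolved in DMSO and read at 570 nm. IC50 is the mean ± SD of three independent experiments.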

PANC-1 [2] = test: Inhibition of cancer stem cell population of human PANC1 cells assessed as CD24+/CD44+/ESA+ cell population level at 0.15 uM after 48 hrs by flow cytometric analysis (reference value: 1.7%); format: functional; design: scale not given: the % may be the effect or the level left
PaTu 8988t [3] = test: Cytotoxicity against human PA-TU-8988T cells after 72 hrs under hypoxic condition by MTT assay; format: functional, cell-based; procedure, shortened: as §1
PaTu 8988t [4] = test: Selectivity index, ratio of IC50 against human PA-TU-8988T cells under normoxic condition to IC50 for human PA-TU-8988T cells under hypoxic condition; format: functional
Procedure, shortened: (§2)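 Hypoxic selectivity index is IC50 (normoxia)/IC50 (hypoxia). Both IC50s come from the 72 h MTT assay in the same cell line, run under normoxia (37 °C, 5% CO2) or a sealed 1% O2/5% CO2/94% N2 chamber, each the mean of three independent experiments.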

PaTu 8988t [5] = test: Cytotoxicity against human PA-TU-8988T cells after 72 hrs under normoxic condition by MTT assay; format: functional, cell-based; procedure, shortened: as §1
PANC-1 [6] = test: Cytotoxicity against human PANC1 cells after 72 hrs under hypoxic condition by MTT assay; format: functional, cell-based; settings: PANC-1, 72 h; procedure, shortened: as §1
ASPC1 [7] = test: Cytotoxicity against human Aspc-1 cells after 72 hrs under hypoxic condition by MTT assay; format: functional, cell-based; settings: ASPC1, 72 h; procedure, shortened: as §1
ASPC1 [8] = test: Selectivity index, ratio of IC50 against human Aspc-1 cells under normoxic condition to IC50 for human Aspc-1 cells under hypoxic condition; format: functional; procedure, shortened: as §2
PANC-1 [9] = test: Selectivity index, ratio of IC50 against human PANC1 cells under normoxic condition to IC50 for human PANC1 cells under hypoxic condition; format: functional; procedure, shortened: as §2
PANC-1 [10] = test: Cytotoxicity against human PANC1 cells after 72 hrs under normoxic condition by MTT assay; format: functional, cell-based; settings: PANC-1, 72 h; procedure, shortened: as §1

Row | SMILES | IC50 (ASPC1 [1]) [µM] | Activity (PANC-1 [2]) [%] | IC50 (PaTu 8988t [3]) [µM] | Ratio IC50 (PaTu 8988t [4]) | IC50 (PaTu 8988t [5]) [µM] | IC50 (PANC-1 [6]) [µM] | IC50 (ASPC1 [7]) [µM] | Ratio IC50 (ASPC1 [8]) | Ratio IC50 (PANC-1 [9]) | IC50 (PANC-1 [10]) [µM]
1 | C=C1/C=C/C(=O)N(C)CC(=O)N[C@@H](Cc2ccccc2)C(=O)O[C@@H]([C@H](C)CCCCCCCCCCCCCC)[C@H](C)C(=O)N1 | 1.4 | 1.6 | 0.65 | 2.14 | 1.4 | 0.12 | 0.6 | 2.4 | 3.76 | 0.43
2 | C=C1/C=C/C(=O)N(C)CC(=O)N[C@@H](CCC(=O)OC)C(=O)O[C@@H]([C@H](C)CCCCCCCCCCCCCC)[C@H](C)C(=O)N1 |  |  |  |  |  | 0.3 |  |  | 3.54 | 1.1
3 | CC(=O)O[C@H]1C(=O)[C@@]2(C)[C@H]([C@H](OC(=O)c3ccccc3)[C@]3(O)C[C@H](OC(=O)[C@H](O)[C@@H](NC(=O)c4ccccc4)c4ccccc4)C(C)=C1C3(C)C)[C@]1(OC(C)=O)CO[C@@H]1C[C@@H]2O [PACLITAXEL] |  | 1.6 |  |  |  |  |  |  |  | 
4 | C=C1/C=C/C(=O)N(C)CC(=O)N[C@@H](C(C)C)C(=O)O[C@@H]([C@H](C)CCCCCCCCCCCCCC)[C@H](C)C(=O)N1 |  |  |  |  |  | 0.35 |  |  | 3 | 1
5 | C=C1/C=C/C(=O)N(C)CC(=O)N[C@@H]([C@H](O)C(=O)OC)C(=O)O[C@@H]([C@H](C)CCCCCCCCCCCC(C)C)[C@H](C)C(=O)N1 | 0.54 | 0.83 | 0.12 | 3.91 | 0.45 | 0.09 | 0.15 | 3.63 | 2.98 | 0.27
6 | C#CCOC(=O)C[C@@H]1NC(=O)CN(C)C(=O)/C=C/C(=C)NC(=O)[C@@H](C)[C@H]([C@H](C)CCCCCCCCCCCC(C)C)OC1=O | 0.26 | 1.9 | 0.11 | 2.8 | 0.3 | 0.066 | 0.12 | 2.23 | 2.21 | 0.15
7 | C=C1/C=C/C(=O)N(C)CC(=O)N[C@@H](CC(=O)NC)C(=O)O[C@@H]([C@H](C)CCCCCCCCCCCCCC)[C@H](C)C(=O)N1 | 0.5 | 0.33 | 0.06 | 4.42 | 0.26 | 0.038 | 0.046 | 10.98 | 4.44 | 0.17
8 | C=C1/C=C/C(=O)N(CCCCCC)CC(=O)N[C@@H]([C@H](O)C(=O)OC)C(=O)O[C@@H]([C@H](C)CCCCCCCCCCCC(C)C)[C@H](C)C(=O)N1 |  |  |  |  |  | 7 |  |  | >7.11 | > 50
9 | C=C1/C=C/C(=O)N(C)CC(=O)N[C@@H](CC(=O)OCC)C(=O)O[C@@H]([C@H](C)CCCCCCCCCCCC(C)C)[C@H](C)C(=O)N1 | 0.28 |  | 0.11 | 2.89 | 0.32 | 0.074 | 0.15 | 1.85 | 2.43 | 0.18
10 | C=C1/C=C/C(=O)N(C)C(C)C(=O)N[C@@H]([C@H](O)C(=O)OC)C(=O)O[C@@H]([C@H](C)CCCCCCCCCCCC(C)C)[C@H](C)C(=O)N1 (single isomer, unassigned; 1d) | 3.2 |  | 0.38 | 2.86 | 1.1 | 0.079 | 0.4 | 7.87 | 8.34 | 0.66
11 | C=C1/C=C/C(=O)N(C)CC(=O)N[C@@H](CC(=O)OC(C)C)C(=O)O[C@@H]([C@H](C)CCCCCCCCCCCC(C)C)[C@H](C)C(=O)N1 |  |  |  |  |  | 0.7 |  |  | 2.6 | 1.8
12 | C=C1/C=C/C(=O)N(C)CC(=O)O[C@@H](CCCCCCCCCCCCC)[C@H](C)C(=O)[C@](C)(O)C(=O)NCC(=O)N1 |  |  |  |  |  | 0.015 |  |  | 43.33 | 0.65
13 | C=C1/C=C/C(=O)N(CC(F)(F)F)CC(=O)N[C@@H]([C@H](O)C(=O)OC)C(=O)O[C@@H]([C@H](C)CCCCCCCCCCCC(C)C)[C@H](C)C(=O)N1 |  |  |  |  |  | 1.5 |  |  | 1.72 | 2.5
14 | C=C1/C=C/C(=O)N(C)CC(=O)N[C@@H]([C@H](O)C(=O)OCC)C(=O)O[C@@H]([C@H](C)CCCCCCCCCCCC(C)C)[C@H](C)C(=O)N1 | 0.48 |  | 0.12 | 3.25 | 0.38 | 0.067 | 0.18 | 2.64 | 2.33 | 0.16
15 | C=C1/C=C/C(=O)N(C)C(C)C(=O)N[C@@H]([C@H](O)C(=O)OC)C(=O)O[C@@H]([C@H](C)CCCCCCCCCCCC(C)C)[C@H](C)C(=O)N1 (single isomer, unassigned; 1c) | 1.2 |  | 0.2 | 2.79 | 0.54 | 0.043 | 0.2 | 5.71 | 9.53 | 0.41
16 | CCCCCCCCCCCCCC[C@@H](C)[C@@H]1OC(=O)[C@H](CC(=O)NC2CC2)NC(=O)CN(C)C(=O)/C=C/C(CO[Si](c2ccccc2)(c2ccccc2)C(C)(C)C)NC(=O)[C@H]1C (stereo not given in full) |  |  |  |  |  | > 10 |  |  |  | > 10
17 | COC(=O)C[C@@H]1NC(=O)CN(C)C(=O)/C=C/CNC(=O)[C@@H](C)[C@H]([C@H](C)CCCCCCCCCCCC(C)C)OC1=O |  |  |  |  |  | 28 |  |  | 0.76 | 21
18 | CCCCCCCCCCCCCC[C@@H](C)[C@@H]1OC(=O)[C@H](CC(=O)NC2CC2)NC(=O)CN(C)C(=O)/C=C/[C@H](CO)NC(=O)[C@H]1C |  |  |  |  |  | > 10 |  |  |  | > 10
19 | C=C1/C=C/C(=O)N(C)CC(=O)N[C@@H](C)C(=O)O[C@@H]([C@H](C)CCCCCCCCCCCCCC)[C@H](C)C(=O)N1 |  |  |  |  |  | 0.27 |  |  | 4.04 | 1.1
20 | C=C1/C=C/C(=O)N(C)CC(=O)N[C@@H](CC(=O)OC)C(=O)O[C@@H]([C@H](C)CCCCCCCCCCCCCC)[C@H](C)C(=O)N1 | 0.98 | 0.7 | 0.34 | 1.87 | 0.64 | 0.058 | 0.35 | 2.8 | 1.98 | 0.12
21 | C=C1/C=C/C(=O)N(C)CC(=O)N[C@@H](CC(=O)OC)C(=O)O[C@@H]([C@H](C)CCCCCCCCCCCC(C)C)[C@H](C)C(=O)N1 | 0.36 | 1.2 | 0.073 | 5.03 | 0.36 | 0.048 | 0.6 | 0.59 | 2.36 | 0.11
